Data from PubChem BioAssay AID493213 (Broad Institute, 2011).
Where “and” joins values, the source holds several entries; their conditions need not be identical. Equal entries are not always repeated. Calls of active or inactive are those of the source.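 How the source made its calls: active means dose response lowering luminescence by over half the proteasome blocker control effect, potency within ten times top dose; inactive means change in the opposite direction, plus the rest.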

Experiments:
[1] = tested on: U2OS proteasome chymotrypsin-like activity, Proteasome-Glo luminescence; test: proteasome chymotrypsin-like activity inhibition in U2OS, dose response, counter-screen for HIF activator project, cell-based, luminescence, dry powder, set 3 (AID 493213)
How it was run: (§1)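 System: U2OS cells; compound: 8-point 3-fold series; repeats: duplicates; schedule: 24 h plating, 4 h compound, 2 h reagent; measured by: Proteasome-Glo luminescence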

[2] = as above; details: U2OS proteasome chymotrypsin-like activity, Proteasome-Glo luminescence; at 38 µM (top of the series)
How it was run: as §1

In the case of `O=C(c1cc(-c2ccccc2)on1)N1CCN(c2ccncc2)CC1`, the AC50 [1] is reported as 2.52 µM.
With `Oc1ccc(CNC2Cc3ccccc3C2)c2cccnc12` the activity change, negative = inhibition [2] was 26.4% (inactive).
Work on `O=C(NCCCO)c1cc(-c2ccccc2)on1` yielded an AC50 [1] of 3.88 µM.
With `Cn1c(-c2ccccc2)cnc1NC(=O)c1cc(-c2ccccc2)on1` the activity change, negative = inhibition [2] was -10.3% (inactive).
`Cc1cccc(NC(=O)c2cc(-c3ccccc3)on2)n1` gave an AC50 [1] of 17.3 µM.
For `CC(C)(C)CCNc1nc(-c2ccccn2)nnc1-c1ccccc1`, the activity change, negative = inhibition [2] was 145% (inactive) and 67.4% (inactive).
In the case of `c1ccc(-c2nnc(-c3ccccn3)nc2Nc2nc3ccccc3s2)cc1`, the activity change, negative = inhibition [2] is reported as 28.5% (inactive).
With `COc1cccc(CNc2nc(-c3ccccn3)nnc2-c2ccccc2)c1` the activity change, negative = inhibition [2] was 36.9% (inactive).
In the case of `c1ccc(-c2nnc(Nc3nc(-c4ccccn4)nnc3-c3ccccc3)s2)cc1`, the activity change, negative = inhibition [2] is reported as -5.61% (inactive).
In the case of `O=C(c1cc(-c2ccccc2)on1)N1CCC(N2CCOCC2)CC1`, the activity change, negative = inhibition [2] is reported as -8.89% (inactive).
In the case of `O=C(NCCN1CCCCC1)c1cc(-c2ccccc2)on1`, the activity change, negative = inhibition [2] is reported as -24.8% (inactive).
With `CC1CN(Cc2ccc(O)c3ncccc23)CC(C)O1` (configuration not stated) the activity change, negative = inhibition [2] was 12% (inactive).
For `Oc1ccc(CN2CCC3CCCCC3C2)c2cccnc12` (configuration not stated), the activity change, negative = inhibition [2] was 26.7% (inactive).
In the case of `Clc1cccc(CNc2nc(-c3ccccn3)nnc2-c2ccccc2)c1`, the activity change, negative = inhibition [2] is reported as 46.4% (inactive).
With `c1ccc(-c2nnc(-c3ccccn3)nc2NCC2CCOCC2)cc1` the activity change, negative = inhibition [2] was 6.73% (inactive).
Work on `c1ccc(-c2cnc(Nc3nc(-c4ccccn4)nnc3-c3ccccc3)s2)cc1` yielded an AC50 [1] of 2.42 µM.
With `O=C(NCCCN1CCOCC1)c1cc(-c2ccccc2)on1` the activity change, negative = inhibition [2] was -24.4% (inactive).
With `c1ccc(-c2nnc(-c3ccccn3)nc2NCCCN2CCOCC2)cc1` the activity change, negative = inhibition [2] was 6.94% (inactive).
For `OCCCNc1nc(-c2ccccn2)nnc1-c1ccccc1`, the activity change, negative = inhibition [2] was -5.89% (inactive).
In the case of `CN(C)c1nc(-c2ccccn2)nnc1-c1ccccc1`, the activity change, negative = inhibition [2] is reported as 10.9% (inactive).
In the case of `C=CCNc1nc(-c2ccccn2)nnc1-c1ccccc1`, the activity change, negative = inhibition [2] is reported as 4.88% (inactive).
In the case of `O=C(Nc1nnc(-c2ccccc2)s1)c1cc(-c2ccccc2)on1`, the activity change, negative = inhibition [2] is reported as -5.17% (inactive).
With `O=C(NCCCn1ccnc1)c1cc(-c2ccccc2)on1` the activity change, negative = inhibition [2] was 9.43% (inactive).
For `O=C(Nc1ncc(-c2ccccc2)o1)c1cc(-c2ccccc2)on1`, the activity change, negative = inhibition [2] was -53.8% (inactive).
For `c1ccc(-c2nnc(-c3ccccn3)nc2N2CCC(N3CCOCC3)CC2)cc1`, the activity change, negative = inhibition [2] was 16.5% (inactive).
`O=C(NCC1CC1)c1cc(-c2ccccc2)on1` gave an AC50 [1] of 33.7 µM.
For `c1ccc(-c2nnc(-c3ccccn3)nc2N2CCC(c3ccccc3)C2)cc1` (configuration not stated), the activity change, negative = inhibition [2] was -6.19% (inactive).
In the case of `Cc1cccc(Nc2nc(-c3ccccn3)nnc2-c2ccccc2)n1`, the activity change, negative = inhibition [2] is reported as -11.6% (inactive).
With `c1ccc(-c2nnc(-c3ccccn3)nc2NCc2ccccn2)cc1` the activity change, negative = inhibition [2] was 1.56% (inactive).
With `Cc1cccc(CNc2nc(-c3ccccn3)nnc2-c2ccccc2)c1` the activity change, negative = inhibition [2] was 45.1% (inactive).
In the case of `c1ccc(-c2cccc(CNc3nc(-c4ccccn4)nnc3-c3ccccc3)c2)cc1`, the activity change, negative = inhibition [2] is reported as 26.9% (inactive).
For `N#CC1(c2ccccc2)CCN(Cc2ccc(O)c3ncccc23)CC1`, the activity change, negative = inhibition [2] was 48.4% (inactive).
`CCCCNC(=O)c1cc(-c2ccccc2)on1` gave an AC50 [1] of 21.5 µM.
Molecule `O=C(Nc1ccc2ccccc2n1)c1cc(-c2ccccc2)on1` has an AC50 [1] of 29.1 µM.
In the case of `Oc1ccc(CN2CCC(Cc3ccccc3)CC2)c2cccnc12`, the activity change, negative = inhibition [2] is reported as 30.7% (inactive).
In the case of `C[C@@H](Nc1nc(-c2ccccn2)nnc1-c1ccccc1)c1ccccc1`, the activity change, negative = inhibition [2] is reported as 79.4% (inactive).
Work on `CN(C)CCNC(=O)c1cc(-c2ccccc2)on1` yielded an AC50 [1] of 33.4 µM.
In the case of `c1ccc(CNc2nc(-c3ccccn3)nnc2-c2ccccc2)cc1`, the activity change, negative = inhibition [2] is reported as 25.8% (inactive).
For `Cc1ccccc1CNC(=O)c1cc(-c2ccccc2)on1`, the activity change, negative = inhibition [2] was -46.6% (inactive).
In the case of `OCC1CCN(c2nc(-c3ccccn3)nnc2-c2ccccc2)CC1`, the activity change, negative = inhibition [2] is reported as 6.32% (inactive).
For `O=C(Nc1ncc2ccccc2n1)c1cc(-c2ccccc2)on1`, the AC50 [1] was 28.1 µM.
In the case of `O=C(NCc1ccccc1)c1cc(-c2ccccc2)on1`, the activity change, negative = inhibition [2] is reported as -23.1% (inactive).
In the case of `Oc1ccc(CNC2CCc3ccccc32)c2cccnc12` (configuration not stated), the activity change, negative = inhibition [2] is reported as 81.7% (inactive).
In the case of `CN1CCN(C(=O)c2cc(-c3ccccc3)on2)CC1`, the activity change, negative = inhibition [2] is reported as -34.5% (inactive).
For `CC(C)(C)CCNC(=O)c1cc(-c2ccccc2)on1`, the AC50 [1] was 36.5 µM.
For `CC(C)(C)c1ccc(CNc2nc(-c3ccccn3)nnc2-c2ccccc2)cc1`, the activity change, negative = inhibition [2] was 37.7% (inactive).
With `c1ccc(-c2nnc(-c3ccccn3)nc2N2CCC(C3CCCCC3)C2)cc1` (configuration not stated) the activity change, negative = inhibition [2] was 51.6% (inactive).
`Cc1cccc(CNC(=O)c2cc(-c3ccccc3)on2)c1` gave an AC50 [1] of 39.4 µM.
For `c1ccc(-c2nnc(-c3ccccn3)nc2NCc2cccnc2)cc1`, the activity change, negative = inhibition [2] was 14.6% (inactive).
For `O=C(NCC1CCCCC1)c1cc(-c2ccccc2)on1`, the activity change, negative = inhibition [2] was -23.5% (inactive).
In the case of `c1ccc(-c2csc(Nc3nc(-c4ccccn4)nnc3-c3ccccc3)n2)cc1`, the activity change, negative = inhibition [2] is reported as -8.99% (inactive).
In the case of `c1ccc(-c2nnc(-c3ccccn3)nc2NCC2CC2)cc1`, the activity change, negative = inhibition [2] is reported as -6.55% (inactive).
In the case of `Cc1ccc(NC(=O)c2cc(-c3ccccc3)on2)cn1`, the activity change, negative = inhibition [2] is reported as 14.5% (inactive).
In the case of `Oc1ccc(CN2CCc3ccccc3C2)c2cccnc12`, the activity change, negative = inhibition [2] is reported as 65.3% (inactive) and 46.7% (inactive).
With `OCC1CCN(Cc2ccc(O)c3ncccc23)CC1` the activity change, negative = inhibition [2] was 51.9% (inactive).
In the case of `c1ccc(CCNc2nc(-c3ccccn3)nnc2-c2ccccc2)cc1`, the activity change, negative = inhibition [2] is reported as 43.3% (inactive).
For `Cc1ccc(CNc2nc(-c3ccccn3)nnc2-c2ccccc2)cc1`, the activity change, negative = inhibition [2] was 14.3% (inactive).
With `C[C@@H](Nc1nc(-c2ccccn2)nnc1-c1ccccc1)C1CCCCC1` the activity change, negative = inhibition [2] was 133% (inactive).
With `Cc1ccccc1CNc1nc(-c2ccccn2)nnc1-c1ccccc1` the activity change, negative = inhibition [2] was 29.7% (inactive).
In the case of `Cn1c(NC(=O)c2cc(-c3ccccc3)on2)nc2ccccc21`, the activity change, negative = inhibition [2] is reported as -1.13% (inactive).
For `c1ccc(-c2nnc(-c3ccccn3)nc2NCCc2ccccn2)cc1`, the activity change, negative = inhibition [2] was 16.8% (inactive).
With `O=C(NCCN1CCOCC1)c1cc(-c2ccccc2)on1` the activity change, negative = inhibition [2] was -26.6% (inactive).
In the case of `c1ccc(-c2nnc(-c3ccccn3)nc2Nc2cnc3ccccc3n2)cc1`, the activity change, negative = inhibition [2] is reported as -2.5% (inactive).
For `CN1CCN(c2nc(-c3ccccn3)nnc2-c2ccccc2)CC1`, the activity change, negative = inhibition [2] was 20.7% (inactive).
In the case of `c1ccc(-c2nnc(-c3ccccn3)nc2NCC2CCCCC2)cc1`, the activity change, negative = inhibition [2] is reported as 49.9% (inactive).
With `Cc1ccc(Nc2nc(-c3ccccn3)nnc2-c2ccccc2)cn1` the activity change, negative = inhibition [2] was -25% (inactive).
In the case of `COc1ccc(CNc2nc(-c3ccccn3)nnc2-c2ccccc2)cc1`, the activity change, negative = inhibition [2] is reported as 53.2% (inactive).
In the case of `O=C(Nc1cnc2ccccc2c1)c1cc(-c2ccccc2)on1`, the activity change, negative = inhibition [2] is reported as -16.4% (inactive).
With `O=C(c1cc(-c2ccccc2)on1)N1CCC(CO)CC1` the activity change, negative = inhibition [2] was -22.3% (inactive).
In the case of `C[C@H](Nc1nc(-c2ccccn2)nnc1-c1ccccc1)C1CCCCC1`, the activity change, negative = inhibition [2] is reported as 72.6% (inactive).
In the case of `Cc1ccc(CNc2nc(-c3ccccn3)nnc2-c2ccccc2)cc1C`, the activity change, negative = inhibition [2] is reported as 76.7% (inactive).
For `c1ccc(-c2nnc(-c3ccccn3)nc2N2CCN(c3ccncc3)CC2)cc1`, the activity change, negative = inhibition [2] was 10.3% (inactive).
With `COc1ccccc1N1CCN(Cc2ccc(O)c3ncccc23)CC1` the activity change, negative = inhibition [2] was 27.2% (inactive).
With `c1ccc(-c2ccc(CNc3nc(-c4ccccn4)nnc3-c3ccccc3)cc2)cc1` the activity change, negative = inhibition [2] was 22% (inactive).
With `CC(Nc1nc(-c2ccccn2)nnc1-c1ccccc1)c1ccccc1` (configuration not stated) the activity change, negative = inhibition [2] was 22.8% (inactive).
In the case of `Cn1c(-c2ccccc2)cnc1Nc1nc(-c2ccccn2)nnc1-c1ccccc1`, the activity change, negative = inhibition [2] is reported as 6.25% (inactive).
In the case of `CC(C)(C)OC(=O)N1CCN(Cc2ccc(O)c3ncccc23)CC1`, the activity change, negative = inhibition [2] is reported as 3.79% (inactive).
